In ChEMBL document CHEMBL1129970, “Biologically active conformer of the effector region of human C5a and modulatory effects of N-terminal receptor binding determinants on activity” (J Med Chem, 1997):

Experiments:
[1] = species: Homo sapiens; test: Effective concentration to induce smooth muscle contraction in human fetal artery; format: functional; details: Muscle tissue
Procedure, shortened: (§1)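 Human fetal artery smooth muscle contraction; full dose–response curves for recombinant human C5a or each peptide in the same tissue preparation. EC50 is the concentration giving 50% of the maximal response, read relative to the C5a maximum. pD2 = −log EC50 (M), averaged per peptide ± SE. Log potency ratio pD2(C5a) − pD2(peptide) is computed within each experiment. Relative potency = antilog(−Δ) × 100.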

[2] = species: Homo sapiens; test: Effective concentration to stimulate beta-glucuronidase release from human polymorphonuclear cells (PMN) (n=5); format: functional
Procedure, shortened: (§2)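 Human PMNs pretreated with cytochalasin B (5 μg/mL, 10 min, 37 °C), then 10⁶ cells stimulated for 60 min at 37 °C. β-Glucuronidase in the supernatant is assayed with 0.01 M p-nitrophenyl β-D-glucuronide (0.1 M acetate, pH 4, 18 h) in triplicate. Reaction stopped with glycine pH 10 and read at 415 nm. pD2 is taken from dose–response curves against the C5a EC50. Efficacy is given relative to C5a maximum (100%).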

[3] = species: Homo sapiens; test: Effective concentration to stimulate beta-glucuronidase release from human polymorphonuclear cells (PMN) (n=4); format: functional; procedure, shortened: as §2
[4] = species: Homo sapiens; test: Log potency ratio [pD2(C5a)-pD2(peptide)] was determined in human fetal artery; format: functional; procedure, shortened: as §1
[5] = species: Homo sapiens; test: Log potency ratio [pD2(C5a)-pD2(peptide)] was determined in human polymorphonuclear cells (PMN) (n=4); format: functional; procedure, shortened: as §2
[6] = Selectivity of peptide was determined from antilog[pD2(fetal artery)-pD2 (PMN enzyme release)] (n=11); format: functional
Procedure, shortened: (§3)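 Selectivity = antilog[pD2(fetal artery) − pD2(PMN β-glucuronidase release)]. pD2 values come from full dose–response curves in each assay, each generated alongside C5a.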

[7] = species: Homo sapiens; test: Relative potency of peptide to stimulate beta-glucuronidase release from human polymorphonuclear cells (PMN) (n=4); format: functional; procedure, shortened: as §2
[8] = species: Homo sapiens; test: Relative potency of peptide for human fetal artery was determined; format: functional; procedure, shortened: as §1
[9] = species: Homo sapiens; test: Spasmogenic activity was measured by the ability to induce smooth muscle contraction in human fetal artery; format: functional, Muscle tissue; procedure, shortened: as §1
[10] = species: Homo sapiens; test: Tested for the ability to stimulate beta-glucuronidase release from human polymorphonuclear cells (PMN) (n=4); format: functional; procedure, shortened: as §2
[11] = species: Homo sapiens; test: Maximum efficacy relative to C5a (100%) for human polymorphonuclear cells (PMN) was determined (n=4); format: functional; procedure, shortened: as §2
[12] = Selectivity of peptide was determined from antilog[pD2(fetal artery)-pD2 (PMN enzyme release)] (n=12); format: functional; procedure, shortened: as §3
[13] = Selectivity of peptide was determined from antilog[pD2(fetal artery)-pD2 (PMN enzyme release)] (n=10); format: functional; procedure, shortened: as §3
[14] = species: Homo sapiens; test: Tested for inhibition of binding of [125I]C5a to intact human polymorphonuclear cells (PMN) (n=3); format: functional
Procedure, shortened: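 Competition binding on freshly isolated intact human PMNs (0.25 × 10⁶) with 20 pM [¹²⁵I]C5a plus unlabeled C5a or peptide. Buffer is 50 mM HEPES, 1 mM CaCl₂, 5 mM MgCl₂, 0.5% BSA. Incubation 60 min at 4 °C, then filtration, ice-cold washes and gamma counting, triplicates. Nonspecific binding defined with 1 mM peptide or 100 nM C5a. Relative affinity = antilog[−(log IC50 C5a − log IC50 peptide)] × 100. The potency/binding ratio is EC50 divided by the binding IC50.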

[15] = species: Homo sapiens; test: Maximum efficacy relative to C5a (100%) for human polymorphonuclear cells (PMN) was determined (n=5); format: functional; procedure, shortened: as §2
[16] = species: Homo sapiens; test: Log potency ratio [pD2(C5a)-pD2(peptide)] was determined in human polymorphonuclear cells (PMN) (n=5); format: functional; procedure, shortened: as §2
[17] = species: Homo sapiens; test: Tested for the ability to stimulate beta-glucuronidase release from human polymorphonuclear cells (PMN) (n=5); format: functional; procedure, shortened: as §2
[18] = species: Homo sapiens; test: Relative potency of peptide to stimulate beta-glucuronidase release from human polymorphonuclear cells (PMN) (n=5); format: functional; procedure, shortened: as §2

Row | SMILES | EC50 [1] | EC50 [3] | Mean log concentration ratio [4] | Mean log concentration ratio [5] | Potency [7] | Potency [8] | pD2 [9] | pD2 [10] | C5a max [11] | further results
1 | CSCC[C@H](NC(=O)[C@@H]1CCCN1C(=O)[C@H](CCCCN)NC(=O)[C@H](Cc1ccccc1)NC(=O)[C@H](CO)NC(=O)[C@H](Cc1ccc(O)cc1)NC(=O)CCCCCNC(=O)[C@H](Cc1c[nH]c2ccccc12)NC(=O)[C@@H](N)CCCCN)C(=O)N1CCC[C@H]1C(=O)N[C@@H](CC(C)C)C(=O)N[C@H](C)C(=O)N[C@@H](CCCN=C(N)N)C(=O)O [listing 1 of 2 here] | 100 nM |  |  |  |  |  |  |  |  | EC50 [2]: 2500 nM
2 | CSCC[C@H](NC(=O)[C@@H]1CCCN1C(=O)[C@H](CCCCN)NC(=O)[C@H](Cc1ccccc1)NC(=O)[C@H](CO)NC(=O)[C@H](Cc1ccc(O)cc1)NC(=O)CNC(=O)CNC(=O)CNC(=O)[C@H](CCCCN)NC(=O)CNC(=O)[C@H](CCCCN)NC(=O)CNC(=O)[C@@H](N)CCCCN)C(=O)N1CCC[C@H]1C(=O)N[C@@H](CC(C)C)C(=O)N[C@H](C)C(=O)N[C@@H](CCCN=C(N)N)C(=O)O [listing 1 of 2 here] | 70 nM | 2000 nM |  |  |  |  |  |  |  | 
3 | CSCC[C@H](NC(=O)[C@@H]1CCCN1C(=O)[C@H](CCCCN)NC(=O)[C@H](Cc1ccccc1)NC(=O)[C@H](CO)NC(=O)[C@H](Cc1ccc(O)cc1)NC(=O)CNC(=O)CNC(=O)CNC(=O)[C@H](CCCCN)NC(=O)CNC(=O)[C@H](CCCCN)NC(=O)CNC(=O)[C@@H](N)CCCCN)C(=O)N1CCC[C@H]1C(=O)N[C@@H](CC(C)C)C(=O)N[C@H](C)C(=O)N[C@@H](CCCN=C(N)N)C(=O)O [listing 2 of 2 here] |  |  | 0.83 | 1.74 | 1.8% | 15% | 7.14 | 5.71 | 177% | Selectivity [6]: 27
4 | CSCC[C@H](NC(=O)[C@@H]1CCCN1C(=O)[C@H](CCCCN)NC(=O)[C@H](Cc1ccccc1)NC(=O)[C@H](CO)NC(=O)[C@H](Cc1ccc(O)cc1)NC(=O)CCCCCNC(=O)[C@H](Cc1c[nH]c2ccccc12)NC(=O)[C@@H](N)CC(=O)O)C(=O)N1CCC[C@H]1C(=O)N[C@@H](CC(C)C)C(=O)N[C@H](C)C(=O)N[C@@H](CCCN=C(N)N)C(=O)O | 200 nM | 7200 nM |  |  |  |  |  |  |  | 
5 | CSCC[C@H](NC(=O)[C@@H]1CCCN1C(=O)[C@H](CCCCN)NC(=O)[C@H](Cc1ccccc1)NC(=O)[C@H](CO)NC(=O)[C@H](Cc1ccc(O)cc1)NC(=O)CCCCCNC(=O)[C@H](CCCCN)NC(=O)CNC(=O)[C@H](CCCCN)NC(=O)CNC(=O)[C@@H](N)CCCCN)C(=O)N1CCC[C@H]1C(=O)N[C@@H](CC(C)C)C(=O)N[C@H](C)C(=O)N[C@@H](CCCN=C(N)N)C(=O)O [listing 1 of 2 here] |  |  | 0.99 | 2.2 | 0.6% | 10% | 6.98 | 5.18 | 173% | Selectivity [12]: 63
6 | CSCC[C@H](NC(=O)[C@@H]1CCCN1C(=O)[C@H](CCCCN)NC(=O)[C@H](Cc1ccccc1)NC(=O)[C@H](CO)NC(=O)[C@H](Cc1ccc(O)cc1)NC(=O)[C@H](CCCCN)NC(=O)CNC(=O)[C@H](CCCCN)NC(=O)CNC(=O)[C@@H](N)CCCCN)C(=O)N1CCC[C@H]1C(=O)N[C@@H](CC(C)C)C(=O)N[C@H](C)C(=O)N[C@@H](CCCN=C(N)N)C(=O)O [listing 1 of 2 here] |  |  | 1.2 | 2.05 | 0.9% | 6.2% | 6.81 | 5.4 | 198% | Selectivity [13]: 26
7 | CSCC[C@H](NC(=O)[C@@H]1CCCN1C(=O)[C@H](CCCCN)NC(=O)[C@H](Cc1ccccc1)NC(=O)[C@H](CO)NC(=O)[C@H](Cc1ccc(O)cc1)NC(C)=O)C(=O)N1CCC[C@H]1C(=O)N[C@@H](CC(C)C)C(=O)N[C@H](C)C(=O)N[C@@H](CCCN=C(N)N)C(=O)O | 100 nM | 9300 nM |  |  |  |  |  |  |  | 
8 | CSCC[C@H](NC(=O)[C@@H]1CCCN1C(=O)[C@H](CCCCN)NC(=O)[C@H](Cc1ccccc1)NC(=O)[C@H](CO)NC(=O)[C@H](Cc1ccc(O)cc1)NC(=O)CCCCCN)C(=O)N1CCC[C@H]1C(=O)N[C@@H](CC(C)C)C(=O)N[C@H](C)C(=O)N[C@@H](CCCN=C(N)N)C(=O)O | 70 nM | 3100 nM |  |  |  |  |  |  |  | IC50 [14]: 5500 nM
9 | CSCC[C@H](NC(=O)[C@@H]1CCCN1C(=O)[C@H](CCCCN)NC(=O)[C@H](Cc1ccccc1)NC(=O)[C@H](CO)NC(=O)[C@H](Cc1ccc(O)cc1)NC(=O)CCCCCNC(=O)[C@H](CCCCN)NC(=O)CNC(=O)[C@H](CCCCN)NC(=O)CNC(=O)[C@@H](N)CCCCN)C(=O)N1CCC[C@H]1C(=O)N[C@@H](CC(C)C)C(=O)N[C@H](C)C(=O)N[C@@H](CCCN=C(N)N)C(=O)O [listing 2 of 2 here] | 100 nM | 6700 nM |  |  |  |  |  |  |  | 
10 | CSCC[C@H](NC(=O)[C@@H]1CCCN1C(=O)[C@H](CCCCN)NC(=O)[C@H](Cc1ccccc1)NC(=O)[C@H](CO)NC(=O)[C@H](Cc1ccc(O)cc1)NC(=O)CCCCCNC(=O)[C@H](CCCCN)NC(=O)CNC(=O)[C@@H](N)CCCCN)C(=O)N1CCC[C@H]1C(=O)N[C@@H](CC(C)C)C(=O)N[C@H](C)C(=O)N[C@@H](CCCN=C(N)N)C(=O)O [listing 1 of 2 here] | 100 nM | 4900 nM |  |  |  |  |  |  |  | 
11 | CSCC[C@H](NC(=O)[C@@H]1CCCN1C(=O)[C@H](CCCCN)NC(=O)[C@H](Cc1ccccc1)NC(=O)[C@H](CO)NC(=O)[C@H](Cc1ccc(O)cc1)NC(=O)CCCCCNC(=O)[C@H](Cc1c[nH]c2ccccc12)NC(=O)[C@@H](N)CCCCN)C(=O)N1CCC[C@H]1C(=O)N[C@@H](CC(C)C)C(=O)N[C@H](C)C(=O)N[C@@H](CCCN=C(N)N)C(=O)O [listing 2 of 2 here] |  |  | 0.86 |  |  | 14% | 7.11 |  |  | Selectivity [6]: 32; C5a max [15]: 134%; Mean log concentration ratio [16]: 1.72; pD2 [17]: 5.6; Potency [18]: 1.9%
12 | CSCC[C@H](NC(=O)[C@@H]1CCCN1C(=O)[C@H](CCCCN)NC(=O)[C@H](Cc1ccccc1)NC(=O)[C@H](CO)NC(=O)[C@H](Cc1ccc(O)cc1)NC(=O)CCCCCNC(=O)[C@H](CCCCN)NC(=O)CNC(=O)[C@@H](N)CCCCN)C(=O)N1CCC[C@H]1C(=O)N[C@@H](CC(C)C)C(=O)N[C@H](C)C(=O)N[C@@H](CCCN=C(N)N)C(=O)O [listing 2 of 2 here] |  |  | 0.97 | 1.99 | 1% | 11% | 6.98 | 5.31 | 156% | Selectivity [13]: 47
13 | CSCC[C@H](NC(=O)[C@@H]1CCCN1C(=O)[C@H](CCCCN)NC(=O)[C@H](Cc1ccccc1)NC(=O)[C@H](CO)NC(=O)[C@H](Cc1ccc(O)cc1)NC(=O)[C@H](CCCCN)NC(=O)CNC(=O)[C@H](CCCCN)NC(=O)CNC(=O)[C@@H](N)CCCCN)C(=O)N1CCC[C@H]1C(=O)N[C@@H](CC(C)C)C(=O)N[C@H](C)C(=O)N[C@@H](CCCN=C(N)N)C(=O)O [listing 2 of 2 here] | 200 nM | 3900 nM |  |  |  |  |  |  |  | 
